Laboratory results from ChEMBL document CHEMBL4823271, “Synthesis and structure-activity relationship of new chalcone linked 5-phenyl-3-isoxazolecarboxylic acid methyl esters potentially active against drug resistant Mycobacterium tuberculosis” (Eur J Med Chem, 2021).
Converted amounts (≈) assume the structure as drawn. The source made the active and inactive calls. No cut-off for these calls is given here.

Legend:
[1] = tested on: Mycobacterium tuberculosis; experiment: Antitubercular activity against Mycobacterium tuberculosis H37Rv assessed as bacterial growth inhibition after 7 days by broth microdilution assay; assay type: functional; conditions: 168 h, dose 0.03-64 µg/ml, time 7 day
Procedure, shortened: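 Compounds were tested in broth microdilution from 64 downward, incubated 37 °C for 7 days, then resazurin (PrestoBlue) added. MIC is the lowest concentration preventing the blue-to-pink change, run in triplicate, reporting the value obtained at least twice of three.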

[2] = Cytotoxicity against African green monkey vero cells assessed as reduction in cell viability measured after 72 hrs by MTT assay; assay type: cell-based; conditions: chlorocebus sabaeus
Procedure, shortened: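 Vero cells seeded at ~10³ cells/well and grown 24 h at 37 °C, 5% CO₂, then exposed to compound (100 to 5 mg/l) for 72 h. MTT was added […] for 4 h and formazan dissolved in DMSO. CC50 is the lowest concentration giving 50% viability reduction. Doxorubicin was the positive control, run in triplicate.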

[3] = Selectivity index, ratio of CC50 for African green monkey Vero cells to MIC for Antitubercular activity against Mycobacterium tuberculosis H37Rv; assay type: toxicity; conditions: read-out: Selectivity Index
Procedure, shortened: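 Selectivity index calculated as Vero CC50 (MTT, 72 h) divided by the H37Rv MIC from the resazurin broth microdilution assay.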

[4] = tested on: Mycobacterium tuberculosis; experiment: Antimycobacterial activity against Mycobacterium tuberculosis H37Rv ATCC 27294 assessed as reduction in bacterial growth incubated for […] by broth microdilution assay; assay type: functional
[5] = tested on: Mycobacteroides abscessus; experiment: Antimycobacterial activity against Mycobacterium abscessus ATCC 19977 assessed as visible growth inhibition incubated for 16 to 18 hrs; assay type: functional, organism-based; conditions: time 16-18 hrs
[6] = tested on: Mycolicibacterium fortuitum; experiment: Antimycobacterial activity against Mycobacterium fortuitum ATCC 6841 assessed as visible growth inhibition incubated for 16 to 18 hrs; assay type: functional, organism-based; conditions: time 16-18 hrs
[7] = tested on: Mycobacteroides chelonae; experiment: Antimycobacterial activity against Mycobacterium chelonae ATCC 35752 assessed as visible growth inhibition incubated for 16 to 18 hrs; assay type: functional, organism-based; conditions: time 16-18 hrs
[8] = tested on: Mycobacterium tuberculosis; experiment: Antimycobacterial activity against Mycobacterium tuberculosis H37Ra; assay type: functional
[9] = tested on: Mycobacterium tuberculosis; experiment: Antimycobacterial activity against Mycobacterium tuberculosis H37Rv assessed as reduction in CFU at 10 times MIC concentration measured up to 6 days by time kill assay; assay type: functional, organism-based; conditions: time day <=6
Procedure, shortened: (§1)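 Time-kill: H37Rv at ~10⁵ CFU/mL in 96-well plates with compound at 1x or 10x MIC, 37 °C for 6 days. At time-points, samples were serially two-fold diluted in normal saline and plated on 7H11 agar with OADC. Colonies were counted after […] at 37 °C, and CFU/mL was plotted against time with and without compound.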

[10] = tested on: Mycobacterium tuberculosis; experiment: Antimycobacterial activity against Mycobacterium tuberculosis H37Rv assessed as reduction in CFU at MIC concentration measured up to 6 days by time kill assay; assay type: functional, organism-based; conditions: time day <=6; procedure, shortened: as §1

With `COC(=O)c1cc(-c2cccc(NC(=O)c3ccc(/C=C/C(=O)c4ccccc4C)cc3)c2)on1` the MIC [1] was 0.25 µg/mL (≈ 0.536 µM), the CC50 at 72 h [2] was greater than 25 µg/mL and the selectivity ratio [3] was greater than 100. The MIC [4] was 0.25 µg/mL (≈ 0.536 µM), the Activity [5] was “inactive” and the Activity [6] was “inactive”. For the same compound, the Activity [7] was “inactive”.
Compound `COC(=O)c1cc(-c2cccc(NC(=O)c3ccc(/C=C/C(=O)c4cccc(Cl)c4)cc3)c2)on1` has an MIC [1] of 0.25 µg/mL (≈ 0.513 µM), a CC50 at 72 h [2] greater than 2.5 µg/mL and a selectivity ratio [3] greater than 10. The MIC [4] was 0.25 µg/mL (≈ 0.513 µM), the Activity [5] was “inactive” and the Activity [6] was “inactive”. For the same compound, the Activity [7] was “inactive”.
`COC(=O)c1cc(-c2cccc(NC(=O)c3ccc(/C=C/C(=O)c4ccc(C)cc4)cc3)c2)on1` showed an MIC [1] of 0.5 µg/mL (≈ 1.07 µM), a CC50 at 72 h [2] greater than 80 µg/mL and a selectivity ratio [3] greater than 160. For the same compound, the MIC [4] was 5 µg/mL (≈ 10.7 µM), the Activity [5] was “inactive” and the Activity [6] was “inactive”. For the same compound, the Activity [7] was “inactive”.
`COc1cc(/C=C/c2cc(/C=C/c3ccc(OC)c(OC)c3)no2)ccc1O` showed an MIC [8] of 0.09 µg/mL (≈ 0.237 µM).
In the case of `CCOc1ccc(C(=O)/C=C/c2ccc(C(=O)Nc3cccc(-c4cc(C(=O)OC)no4)c3)cc2)cc1`, the MIC [1] is reported as 0.25 µg/mL (≈ 0.504 µM), the CC50 at 72 h [2] is reported as greater than 40 µg/mL and the selectivity ratio [3] is reported as greater than 160. The MIC [4] was 0.25 µg/mL (≈ 0.504 µM), the Activity [9] was “Active” and the Activity [10] was “Active”. The Activity [5] was “inactive”, the Activity [6] was “inactive” and the Activity [7] was “inactive”.
With `COC(=O)c1cc(-c2cccc(NC(=O)c3ccc(/C=C/C(=O)c4ccc(OC)cc4OC)cc3)c2)on1` the MIC [1] was 0.25 µg/mL (≈ 0.488 µM), the CC50 at 72 h [2] was greater than 50 µg/mL and the selectivity ratio [3] was greater than 200. For the same compound, the MIC [4] was 0.25 µg/mL (≈ 0.488 µM), the Activity [5] was “inactive” and the Activity [6] was “inactive”. The Activity [7] was “inactive”.
With `COC(=O)c1cc(-c2cccc(NC(=O)c3ccc(/C=C/C(=O)c4ccc(N5CCOCC5)cc4)cc3)c2)on1` the MIC [1] was 0.5 µg/mL (≈ 0.93 µM), the CC50 at 72 h [2] was greater than 20 µg/mL and the selectivity ratio [3] was greater than 40. The MIC [4] was 5 µg/mL (≈ 9.3 µM), the Activity [5] was “inactive” and the Activity [6] was “inactive”. The Activity [7] was “inactive”.
In the case of `CN[C@@H]1[C@H](O[C@H]2[C@H](O[C@H]3[C@H](O)[C@@H](O)[C@H](N=C(N)N)[C@@H](O)[C@@H]3N=C(N)N)O[C@@H](C)[C@]2(O)C=O)O[C@@H](CO)[C@H](O)[C@H]1O` [STREPTOMYCIN], the MIC [1] is reported as 0.5 µg/mL (≈ 0.86 µM) and the MIC [4] is reported as 2 µg/mL (≈ 3.44 µM).
Work on `CCCOc1ccc(C(=O)/C=C/c2ccc(C(=O)Nc3cccc(-c4cc(C(=O)OC)no4)c3)cc2)cc1` yielded an MIC [1] of 0.12 µg/mL (≈ 0.235 µM), a CC50 at 72 h [2] greater than 40 µg/mL and a selectivity ratio [3] greater than 320. The MIC [4] was 0.12 µg/mL (≈ 0.235 µM), the Activity [9] was “Active” and the Activity [5] was “inactive”. For the same compound, the Activity [6] was “inactive” and the Activity [7] was “inactive”.
`COC(=O)c1cc(-c2ccc(NC(=O)c3ccc(/C=C/C(=O)c4ccc(Cl)cc4)cc3)cc2)on1` showed an MIC [1] of 0.06 µg/mL (≈ 0.123 µM), a CC50 at 72 h [2] greater than 80 µg/mL and a selectivity ratio [3] greater than 1330. The MIC [4] was 0.06 µg/mL (≈ 0.123 µM), the Activity [5] was “inactive” and the Activity [6] was “inactive”. The Activity [7] was “inactive”.
Compound `COC(=O)c1cc(-c2cccc(NC(=O)c3ccc(/C=C/C(=O)c4ccc(CC(C)C)cc4)cc3)c2)on1` has an MIC [1] of 0.12 µg/mL (≈ 0.236 µM), a CC50 at 72 h [2] greater than 10 µg/mL and a selectivity ratio [3] greater than 84. For the same compound, the MIC [4] was 0.12 µg/mL (≈ 0.236 µM), the Activity [5] was “inactive” and the Activity [6] was “inactive”. For the same compound, the Activity [7] was “inactive”.
In the case of `COC(=O)c1cc(-c2cccc(NC(=O)c3ccc(/C=C/C(=O)c4ccccc4Cl)cc3)c2)on1`, the MIC [1] is reported as 0.25 µg/mL (≈ 0.513 µM), the CC50 at 72 h [2] is reported as greater than 25 µg/mL and the selectivity ratio [3] is reported as greater than 100. For the same compound, the MIC [4] was 0.25 µg/mL (≈ 0.513 µM), the Activity [5] was “inactive” and the Activity [6] was “inactive”. For the same compound, the Activity [7] was “inactive”.
Compound `COC(=O)c1cc(-c2cccc(NC(=O)c3ccc(/C=C/C(=O)c4ccc(F)cc4F)cc3)c2)on1` has an MIC [1] of 0.12 µg/mL (≈ 0.246 µM), a CC50 at 72 h [2] greater than 40 µg/mL and a selectivity ratio [3] greater than 333. For the same compound, the MIC [4] was 0.12 µg/mL (≈ 0.246 µM), the Activity [5] was “inactive” and the Activity [6] was “inactive”. The Activity [7] was “inactive”.
`COC(=O)c1cc(-c2cccc(NC(=O)c3ccc(/C=C/C(=O)c4ccc(Cl)cc4Cl)cc3)c2)on1` showed an MIC [1] of 0.5 µg/mL (≈ 0.959 µM), a CC50 at 72 h [2] greater than 40 µg/mL and a selectivity ratio [3] greater than 80. For the same compound, the MIC [4] was 0.5 µg/mL (≈ 0.959 µM), the Activity [5] was “inactive” and the Activity [6] was “inactive”. The Activity [7] was “inactive”.
`CCOC(=O)c1cc(-c2cccc(NC(=O)c3ccc(/C=C/C(=O)c4ccc(Cl)cc4)cc3)c2)on1` gave an MIC [1] of 0.5 µg/mL (≈ 0.998 µM), a CC50 at 72 h [2] greater than 80 µg/mL and a selectivity ratio [3] greater than 160. The MIC [4] was 0.5 µg/mL (≈ 0.998 µM), the Activity [5] was “inactive” and the Activity [6] was “inactive”. For the same compound, the Activity [7] was “inactive”.
With `COC(=O)c1cc(-c2cccc(NC(=O)c3ccc(/C=C/C(=O)c4ccc(Cl)cc4)cc3)c2)on1` the MIC [1] was 0.12 µg/mL (≈ 0.246 µM), the CC50 at 72 h [2] was greater than 50 µg/mL and the selectivity ratio [3] was greater than 416. The MIC [4] was 0.12 µg/mL (≈ 0.246 µM), the Activity [5] was “inactive” and the Activity [6] was “inactive”. The Activity [7] was “inactive”.
